According to ChEMBL document CHEMBL4346669, “Novel nannocystin A analogues as anticancer therapeutics: Synthesis, biological evaluations and structure-activity relationship studies” (Eur J Med Chem, 2019):
The source made the active and inactive calls. The calls are words filed in the database; no cut-off is given here.

Experiments:
[1] = system: A549; experiment: Antiproliferative activity against human A549 cells assessed as reduction in cell viability measured after 72 hrs by MTT assay; format: functional, cell-based; settings: Homo sapiens, A549, 72 h; read-out: IC50
How it was run: (§1)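 Cells seeded 5×10^3/well, cultured overnight, then exposed to 10, 1, 0.1, 0.01, 0.001 and 0.0001 µM (from 10 mM DMSO stocks diluted in medium; vehicle 1% DMSO PBS) for 72 h at 37 °C. Medium replaced with 0.5 mg/mL MTT for 4 h, formazan dissolved in DMSO, A570 read. IC50 as mean ± SD of three independent experiments.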

[2] = system: HCT-116; experiment: Antiproliferative activity against human HCT116 cells assessed as reduction in cell viability measured after 72 hrs by MTT assay; format: functional, cell-based; settings: Homo sapiens, HCT-116, 72 h; read-out: IC50; how it was run: as §1
[3] = system: MCF7; experiment: Antiproliferative activity against human MCF7 cells assessed as reduction in cell viability measured after 72 hrs by MTT assay; format: functional, cell-based; settings: MCF7, 72 h
How it was run: (§2)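 Cells seeded at 5×10^3 per well and cultured overnight, then exposed for 72 h at 37 °C to six concentrations from 10 µM down to 0.0001 µM (from 10 mM DMSO stock diluted in medium; vehicle 1% DMSO in PBS). MTT at 0.5 mg/mL was added for 4 h, formazan dissolved in DMSO, and A570 read. IC50 given as mean ± SD of three independent experiments.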

[4] = system: SH-SY5Y; experiment: Antiproliferative activity against human SH-SY5Y cells assessed as reduction in cell viability measured after 72 hrs by MTT assay; format: functional, cell-based; how it was run: as §2
[5] = system: MDA-MB-231; experiment: Antiproliferative activity against human MDA-MB-231 cells assessed as reduction in cell viability measured after 72 hrs by MTT assay; format: functional, cell-based; settings: MDA-MB-231, 72 h; how it was run: as §2
[6] = system: A549; experiment: Inhibition of colony formation in human A549 cells at 5 nM incubated for 3 days followed by further incubation in drug-free medium and measured after 15 days by crystal violet staining-based inverted microscopic analysis; format: functional, cell-based
How it was run: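 500 A549 cells/well incubated 24 h, then treated with 5, 10 or 20 nM for 3 days, followed by drug-free medium changed every 3 days. At day 15 after plating, colonies fixed in 95% ethanol 15 min, stained with 0.1% crystal violet, counted (colony = over 100 cells); mean ± SD of three independent experiments.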

[7] = system: A549; experiment: Cell cycle arrest in human A549 cells assessed as accumulation at G2 phase at 30 nM after 24 hrs by propidium iodide/RNase A staining-based flow cytometric analysis (reference value: 30.02%); format: functional
[8] = system: A549; experiment: Cell cycle arrest in human A549 cells assessed as accumulation at S phase at 60 nM after 24 hrs by propidium iodide/RNase A staining-based flow cytometric analysis (reference value: 12.57%); format: functional
[9] = system: A549; experiment: Cell cycle arrest in human A549 cells assessed as accumulation at G2 phase at 60 nM after 24 hrs by propidium iodide/RNase A staining-based flow cytometric analysis (reference value: 30.02%); format: functional
[10] = system: A549; experiment: Cell cycle arrest in human A549 cells assessed as accumulation at G1 phase at 90 nM after 24 hrs by propidium iodide/RNase A staining-based flow cytometric analysis (reference value: 57.41%); format: functional
[11] = system: A549; experiment: Cell cycle arrest in human A549 cells assessed as accumulation at S phase at 90 nM after 24 hrs by propidium iodide/RNase A staining-based flow cytometric analysis (reference value: 12.57%); format: functional
[12] = system: A549; experiment: Induction of apoptosis in human A549 cells assessed as late apoptotic cells at 30 nM after 12 hrs by Annexin-V FITC/propidium iodide staining based flow cytometric analysis (reference value: 1.22%); format: functional
[13] = system: A549; experiment: Induction of apoptosis in human A549 cells assessed as necrotic cells at 60 nM after 12 hrs by Annexin-V FITC/propidium iodide staining based flow cytometric analysis (reference value: 1.28%); format: functional
[14] = system: A549; experiment: Induction of apoptosis in human A549 cells assessed as viable cells at 90 nM after 12 hrs by Annexin-V FITC/propidium iodide staining based flow cytometric analysis (reference value: 97.18%); format: functional; settings: A549, 12 h, read-out: Activity
[15] = system: A549; experiment: Induction of apoptosis in human A549 cells assessed as early apoptotic cells at 90 nM after 12 hrs by Annexin-V FITC/propidium iodide staining based flow cytometric analysis (reference value: 0.32%); format: functional
[16] = system: A549; experiment: Induction of apoptosis in human A549 cells assessed as necrotic cells at 90 nM after 12 hrs by Annexin-V FITC/propidium iodide staining based flow cytometric analysis (reference value: 1.28%); format: functional
[17] = system: A549; experiment: Induction of apoptosis in human A549 cells assessed as early apoptotic cells at 60 nM after 6 hrs by Annexin-V FITC/propidium iodide staining based flow cytometric analysis; format: functional
How it was run: (§3)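 Time-course: A549 (2×10^5 cells/well, grown overnight) exposed to 60 nM for 6, 12 or 24 h; untreated control. Cells trypsinized, washed in cold PBS, stained 15 min with Annexin V-FITC in binding buffer, then PI, and read by flow cytometry; duplicate experiments.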

[18] = system: A549; experiment: Induction of apoptosis in human A549 cells assessed as late apoptotic cells at 60 nM after 6 hrs by Annexin-V FITC/propidium iodide staining based flow cytometric analysis; format: functional; how it was run: as §3
[19] = system: A549; experiment: Induction of apoptosis in human A549 cells assessed as necrotic cells at 60 nM after 6 hrs by Annexin-V FITC/propidium iodide staining based flow cytometric analysis; format: functional; how it was run: as §3
[20] = system: A549; experiment: Induction of apoptosis in human A549 cells assessed as viable cells at 60 nM after 24 hrs by Annexin-V FITC/propidium iodide staining based flow cytometric analysis; format: functional; settings: A549, 24 h, read-out: Activity; how it was run: as §3
[21] = system: A549; experiment: Induction of apoptosis in human A549 cells assessed as early apoptotic cells at 60 nM after 24 hrs by Annexin-V FITC/propidium iodide staining based flow cytometric analysis; format: functional; how it was run: as §3
[22] = system: A549; experiment: Induction of apoptosis in human A549 cells assessed as necrotic cells at 60 nM after 24 hrs by Annexin-V FITC/propidium iodide staining based flow cytometric analysis; format: functional; how it was run: as §3
[23] = system: A549; experiment: Induction of apoptosis in human A549 cells assessed as increase in Bax protein expression by Western blot analysis; format: functional, cell-based
How it was run: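 A549 treated 30, 60 and 90 nM for 24 h; lysates normalized by BCA, 30 μg protein denatured in SDS buffer at 100 °C 8 min, SDS-PAGE, PVDF transfer, blocked in 5% milk/TBS-0.05% Tween 2 h, primary antibodies overnight at 4 °C, HRP anti-rabbit IgG 2 h, ECL detection; β-actin loading control.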

[24] = system: A549; experiment: Induction of apoptosis in human A549 cells after 12 hrs by Annexin-V FITC/propidium iodide staining based flow cytometric analysis; format: functional, cell-based
[25] = system: A549; experiment: Induction of apoptosis in human A549 cells at 60 nM by Annexin-V FITC/propidium iodide staining based flow cytometric analysis; format: functional, cell-based; settings: TDE = time-dependent effect
[26] = system: A549; experiment: Cell cycle arrest in human A549 cells assessed as accumulation at G2 phase after 24 hrs by propidium iodide/RNase A staining-based flow cytometric analysis; format: functional
[27] = system: A549; experiment: Induction of apoptosis in human A549 cells assessed as reduction in Bcl-2 expression at 30 to 90 nM by Western blot analysis

COc1cc(C[C@H]2NC(=O)[C@H](C(C)C)N(C)C(=O)/C(C)=C/C[C@@H](OC)/C(C)=C/C=C/[C@@H](C)[C@@H](c3ccccc3)OC(=O)[C@H](C(C)C)NC2=O)ccc1O
IC50 [1]: 20.2 nM | IC50 [2]: 48.5 nM | IC50 [3]: 15 nM | IC50 [4]: 9.6 nM | IC50 [5]: 12.5 nM | inhibition [6]: Active | Activity [7]: 37.66% | Activity [8]: 14.75% | Activity [9]: 40.8% | Activity [10]: 37.81% | Activity [11]: 4.46% | Activity [12]: 13.6% | Activity [13]: 10.19% | viability at 0.09 µM [14]: 55.4% | Activity [15]: 3.55% | Activity [16]: 12.85% | Activity [17]: 0.34% | Activity [18]: 5.08% | Activity [19]: 2.3% | viability at 0.06 µM [20]: 54.4% | Activity [21]: 3.48% | Activity [22]: 13.07% | Activity [23]: Dose-dependent effect | Activity [24]: Dose-dependent effect | Activity [25]: Tde | Activity [26]: Dose-dependent effect | Activity [27]: Active
